Test results: article PMC11439047 (Nature Communications, 2024)
Changes are numbered by the printed parent chain.

What was measured:
P2X1 receptor F188L = target: T1, P2X1 receptor F188L (Homo sapiens, UniProt P51575, F188L); assay: Calcium ion influx assay; format: cell-based; details: maximal α,β-methylene ATP
T1 sequence (P51575 1-399 F188L): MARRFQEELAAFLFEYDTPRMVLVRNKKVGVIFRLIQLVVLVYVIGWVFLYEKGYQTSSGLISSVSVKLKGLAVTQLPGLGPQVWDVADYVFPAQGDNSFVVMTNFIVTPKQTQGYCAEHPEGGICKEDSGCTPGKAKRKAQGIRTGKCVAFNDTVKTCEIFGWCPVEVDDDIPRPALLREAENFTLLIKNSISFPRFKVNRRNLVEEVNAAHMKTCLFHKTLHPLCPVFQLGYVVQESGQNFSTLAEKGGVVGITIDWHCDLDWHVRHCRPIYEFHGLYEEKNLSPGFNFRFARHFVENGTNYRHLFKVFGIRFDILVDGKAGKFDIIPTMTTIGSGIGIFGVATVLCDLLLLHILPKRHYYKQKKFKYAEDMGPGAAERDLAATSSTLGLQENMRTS

P2X1 receptor S286A = target: T2, P2X1 receptor S286A (Homo sapiens, UniProt P51575, S286A); assay: Saturation radioligand binding with [3H]-α,β-methylene ATP
T2 sequence (P51575 1-399 S286A): T1 sequence (P51575 1-399 F188L) with L188F, S286A
Method in brief: (§1)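 Whole HEK293 Flp-In T-REx cells stably expressing receptor, tetracycline-induced (150 ng/ml, 2 days), 15,000 cells/well, washed in HEPES binding buffer pH 7.4 with Ca2+/Mg2+. Increasing [3H]-α,β-methylene ATP added, 3 h room temperature with gentle agitation; non-specific binding with 10 μM ATP. Ice-cold 0.9% NaCl washes, scintillation counting (CCPM). Specific binding fitted one-site; values above 300 nM termed not defined.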

P2X1 receptor M214A = target: T3, P2X1 receptor M214A (Homo sapiens, UniProt P51575, M214A); assay: Saturation radioligand binding with [3H]-α,β-methylene ATP
T3 sequence (P51575 1-399 M214A): T1 sequence (P51575 1-399 F188L) with L188F, M214A

P2X1 receptor K136W = target: T4, P2X1 receptor K136W (Homo sapiens, UniProt P51575, K136W); assay: Saturation radioligand binding with [3H]-α,β-methylene ATP
T4 sequence (P51575 1-399 K136W): T1 sequence (P51575 1-399 F188L) with K136W, L188F
Method in brief: as §1

P2X1 receptor R292A = target: T5, P2X1 receptor R292A (Homo sapiens, UniProt P51575, R292A); assay: as above
T5 sequence (P51575 1-399 R292A): T1 sequence (P51575 1-399 F188L) with L188F, R292A
Method in brief: as §1

P2X1 receptor D97A = target: T6, P2X1 receptor D97A (Homo sapiens, UniProt P51575, D97A); assay: as above
T6 sequence (P51575 1-399 D97A): T1 sequence (P51575 1-399 F188L) with D97A, L188F
Method in brief: as §1

Nc1ncnc2c1ncn2[C@@H]1O[C@H](COP(=O)(O)CP(=O)(O)OP(=O)(O)O)[C@@H](O)[C@H]1O [α,β-methylene ATP]
time to achieve 50% decay, times WT-P2X1 (P2X1 receptor F188L): approximately 1.5 times | binding affinity compared to WT-P2X1 (P2X1 receptor S286A): comparable to that of WT-P2X1 | binding affinity compared to WT-P2X1 (P2X1 receptor M214A): beyond the threshold that could be accurately measured | binding affinity compared to WT-P2X1 (P2X1 receptor K136W): similar | binding affinity compared to WT-P2X1 (P2X1 receptor R292A): reduced | binding affinity compared to WT-P2X1 (P2X1 receptor D97A): similar
